Data: ChEMBL document CHEMBL3877272, “Synthesis and anti-mitotic activity of 6,7-dihydro-4H-isothiazolo[4,5-b]pyridin-5-ones: In vivo and cell-based studies” (Eur J Med Chem, 2017)
Active and inactive are the calls of the source.

What was measured:
[1] = Solubility in DMSO; type: physicochemical
Paracentrotus lividus [2] = assay: Antimitotic activity in sea urchin embryo assessed as cleavage alteration exposed 8 to 15 mins after fertilization 45 to 55 mins before first mitotic cycle completion measured at 2.5 to 5.5 hrs post dose; type: functional
Outline: (§1)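 Paracentrotus lividus eggs, fertilized in filtered seawater, cultured as monolayer (up to 2000 embryos/mL) at room temperature. Exposed 8–15 min post-fertilization to 2-fold decreasing concentrations (DMSO stock diluted in EtOH; final DMSO ≤0.05%, EtOH ≤1%). Cleavage alteration scored at 8-cell, arrest at early blastula stage (2.5–5.5 h). Effective threshold concentration reported; duplicate measurements.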

Paracentrotus lividus [3] = assay: Antimitotic activity in sea urchin free-swimming blastulae assessed as microtubule destabilization by measuring embryo spinning exposed 8 to 10 hrs after fertilization measured after 15 mins to 20 hrs; type: functional, Blastula
Outline: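 Free-swimming P. lividus blastulae just after hatching (8–10 h post-fertilization) from same culture, exposed in seawater to 2-fold decreasing concentrations (DMSO stock diluted in EtOH). Settling to well bottom with rapid spinning around animal-vegetal axis scored by light microscopy over 15 min–20 h. Effective threshold concentration; duplicate measurements.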

Paracentrotus lividus [4] = assay: Antimitotic activity in sea urchin embryo assessed as cleavage arrest exposed 8 to 15 mins after fertilization 45 to 55 mins before first mitotic cycle completion measured at 2.5 to 5.5 hrs post dose; type: functional; outline: as §1
[5] = Solubility in seawater assessed as micro-crystal formation at 2 uM by light microscopy; type: physicochemical
Outline: (§2)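 Compound from 10 mM DMSO stock diluted 10-fold in 96% EtOH, added to seawater with sea urchin embryos; microcrystal formation checked by light microscopy.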

[6] = Antiproliferative activity against human NCI/ADR-RES cells measured after 3 to 4 days by Celltiter-Glo luminescent cell viability assay; type: functional
[7] = Antiproliferative activity against human MDA-MB-435 cells measured after 96 hrs by Celltiter-Glo assay; type: functional, cell-based; conditions: MDA-MB-435, 96 h
Outline: (§3)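 Cells plated 24 h, then treated 96 h with 0.1% DMSO or concentrations […]; growth by CellTiter-Glo luminescence, normalized to DMSO control; IC50 from dose–response curves by logistic nonlinear regression; mean of three independent experiments.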

[8] = Antiproliferative activity against human MDA-MB-DYT2 cells measured after 96 hrs by Celltiter-Glo assay; type: functional, cell-based; outline: as §3
[9] = Antiproliferative activity against human MDA-MB-468 cells measured after 96 hrs by Celltiter-Glo assay; type: functional, cell-based; conditions: MDA-MB-468, 96 h; outline: as §3
[10] = Antiproliferative activity against human NCI-H1975 cells measured after 96 hrs by Celltiter-Glo assay; type: functional, cell-based; conditions: NCI-H1975, 96 h; outline: as §3
[11] = Antiproliferative activity against human MDA-MB-468 cells measured after 48 hrs by SRB assay; type: functional, cell-based; conditions: MDA-MB-468, 48 h
[12] = Antiproliferative activity against human Caov3 cells measured after 96 hrs by Celltiter-Glo assay; type: functional, cell-based; conditions: Caov-3, 96 h; outline: as §3
[13] = Antiproliferative activity against human MDA-MB-435 cells measured after 48 hrs by SRB assay; type: functional, cell-based; conditions: MDA-MB-435, 48 h
[14] = Antiproliferative activity against human NCI60 cells measured after 48 hrs by SRB assay; type: functional; conditions: NCI60, 48 h
[15] = Antiproliferative activity against human TOV112D cells measured after 96 hrs by Celltiter-Glo assay; type: functional, cell-based; outline: as §3
[16] = Antiproliferative activity against human MDA-MB-231 cells measured after 96 hrs by Celltiter-Glo assay; type: functional, cell-based; conditions: MDA-MB-231, 96 h; outline: as §3
[17] = Antiproliferative activity against human OVCAR8 cells measured after 3 to 4 days by Celltiter-Glo luminescent cell viability assay; type: functional; conditions: OVCAR-8
[18] = Solubility in seawater assessed as micro-crystal formation at 1 uM by light microscopy; type: physicochemical; outline: as §2
[19] = Cell cycle arrest in human MDA-MB-468 cells assessed as reduction in S phase at 1 uM measured after 24 hrs by DNA dye based flow cytometry; type: functional
Outline: (§4)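 Cells exposed to 1 µM compound or 0.1% DMSO for 24 h; stained with bivariate cell cycle kit (DNA dye); Sub-G1, G1, S and G2/M fractions by flow cytometry as mean percentage with standard error; two independent experiments in duplicate.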

[20] = Antiproliferative activity against human MOR/CPR cells measured after 3 days by Celltiter-Glo assay; type: functional, cell-based; conditions: 72 h
Outline: (§5)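 Cells in ATCC-recommended medium, STR-authenticated, mycoplasma-tested; 3-day exposure to varying concentrations; viability by CellTiter-Glo luminescence normalized to DMSO control; IC50 from logistic nonlinear regression; mean of three independent experiments.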

[21] = Cell cycle arrest in human NCI-H1975 cells assessed as reduction in S phase at 1 uM measured after 24 hrs by DNA dye based flow cytometry; type: functional; outline: as §4
[22] = Antiproliferative activity against human adriamycin-resistant MOR cells measured after 3 days by Celltiter-Glo assay; type: functional, cell-based; conditions: 72 h; outline: as §5
[23] = Cell cycle arrest in human NCI-H1975 cells assessed as accumulation in G2/M phase at 1 uM measured after 24 hrs by DNA dye based flow cytometry (reference value: 20%); type: functional; outline: as §4
[24] = Antiproliferative activity against human A2780/ADR cells measured after 3 days by Celltiter-Glo assay; type: functional, cell-based; conditions: 72 h; outline: as §5
[25] = Cell cycle arrest in human NCI-H1975 cells assessed as accumulation in sub-G1 phase at 1 uM measured after 24 hrs by DNA dye based flow cytometry; type: functional; outline: as §4
NCI-H1975 = assay: Induction of microtubule disintegration in human NCI-H1975 cells at 1 uM measured upto 24 hrs by Hoechst staining-based laser scanning microscopic method; type: cell-based
Outline: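 NCI-H1975 cells, 0.1% DMSO or 1 µM compound for 6, 16 and 24 h; paraformaldehyde-fixed, Triton-permeabilized, BSA-blocked, anti-β-tubulin (1:1000, overnight 4 °C) with Alexa Fluor 647 secondary, Hoechst nuclear counterstain; laser scanning confocal imaging.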

[26] = Cell cycle arrest in human MDA-MB-468 cells assessed mitotic index by measuring level of phospho-histone H3 positive cells at 1 uM measured after 24 hrs by DNA dye based flow cytometry (reference value: 2.18); type: functional
[27] = Cell cycle arrest in human NCI-H1975 cells assessed as reduction in G1 phase at 1 uM measured after 24 hrs by DNA dye based flow cytometry; type: functional; outline: as §4
[28] = Antiproliferative activity against human MOR cells measured after 3 days by Celltiter-Glo assay; type: functional, cell-based; conditions: 72 h; outline: as §5
[29] = Cell cycle arrest in human MDA-MB-468 cells assessed as reduction in G1 phase at 1 uM measured after 24 hrs by DNA dye based flow cytometry; type: functional; outline: as §4
[30] = Antiproliferative activity against human A2780 cells measured after 3 days by Celltiter-Glo assay; type: functional, cell-based; conditions: A2780, 72 h; outline: as §5
[31] = Antiproliferative activity against human A2780cis cells measured after 3 days by Celltiter-Glo assay; type: functional, cell-based; conditions: A2780cisR, 72 h; outline: as §5
[32] = Cell cycle arrest in human MDA-MB-468 cells assessed as accumulation in sub-G1 phase at 1 uM measured after 24 hrs by DNA dye based flow cytometry; type: functional; outline: as §4
[33] = Cell cycle arrest in human NCI-H1975 cells assessed mitotic index by measuring level of phospho-histone H3 positive cells at 1 uM measured after 24 hrs by DNA dye based flow cytometry (reference value: 1.9); type: functional
[34] = Antiproliferative activity against human NCI60 cells at 10 uM after 48 hrs by SRB assay relative to control; type: functional; conditions: NCI60, 48 h, read-out: GI
Paracentrotus lividus [35] = assay: Antimitotic activity in early pluteus stage of sea urchin embryo assessed as growth inhibition of skeletal spicules at 1 uM; type: functional, tissue-based; conditions: Spicule
Outline: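 P. lividus embryos (gametes by intracoelomic 0.5 M KCl, fertilized in filtered seawater, room temperature, paddle agitation 60 rpm); compound from 10 mM DMSO stock diluted 10-fold in 96% EtOH; growth of skeletal spicules scored by light microscopy at early pluteus stage.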

Row | Compound | EC (Paracentrotus lividus [2]) | EC (Paracentrotus lividus [3]) | EC (Paracentrotus lividus [4]) | GI50 [6] | IC50 [7] | IC50 [8] | IC50 [9] | IC50 [10] | IC50 [11] | IC50 [12] | IC50 [13] | GI50 [14] | IC50 [15] | IC50 [16] | GI50 [17] | other results
1 | COc1ccc(-c2nsc3c2NC(=O)CC3c2cc(OC)c3c(c2)OCO3)cc1 (stereo unspecified) | >4 µM | >4 µM | >4 µM |  |  |  |  |  |  |  |  |  |  |  |  | solubility [1]: Soluble
2 | COc1ccc(-c2nsc3c2NC(=O)CC3c2cccc(OC)c2)cc1 (stereo unspecified) | 0.01 µM | 0.1 µM | 0.05 µM | 0.42 µM | 0.591 µM | 1.91 µM | 0.662 µM | 1.98 µM | 0.395 µM | 1.48 µM | 0.282 µM | 1.55 µM | 0.808 µM | 1.39 µM | 3.22 µM | solubility [5]: Insoluble
3 | COc1ccc(-c2nsc3c2NC(=O)CC3c2ccc3c(c2)OCO3)cc1 (stereo unspecified) | 0.01 µM | 0.2 µM | 0.1 µM | 0.524 µM |  |  |  |  |  |  |  | 1.55 µM |  |  | 3.04 µM | solubility [18]: Insoluble
4 | COc1ccc(-c2nsc3c2NC(=O)CC3c2ccsc2)cc1 (stereo unspecified) | 0.002 µM | 0.1 µM | 0.005 µM |  | 0.0807 µM | 0.309 µM | 0.163 µM | 0.254 µM | 0.117 µM | 0.152 µM | 0.0235 µM | 0.302 µM | 0.136 µM | 0.192 µM |  | Activity [19]: Active; IC50 [20]: 0.321 µM; Activity [21]: Active; IC50 [22]: 0.063 µM; Activity [23]: 30%; IC50 [24]: 0.355 µM; Activity [25]: Active; Activity (NCI-H1975): Active; Activity index [26]: 11.3; Activity [27]: Active; IC50 [28]: 0.702 µM; Activity [29]: Active; IC50 [30]: 0.229 µM; IC50 [31]: 0.187 µM; Activity [32]: Active; Activity index [33]: 6.95
5 | COc1cc(C2CC(=O)Nc3c(-c4ccc(F)cc4)nsc32)cc2c1OCO2 (stereo unspecified) | >4 µM | >4 µM | >4 µM |  |  |  |  |  |  |  |  |  |  |  |  | inhibition of growth at 10 µM [34]: 10.1%; Activity (Paracentrotus lividus [35]): Active
